Results: ChEMBL document CHEMBL5058577, “EUbOPEN Chemogenomics Library 2 (Multiplex)” (2022)

System: Fibroblast
Test: Multiplex assay against human fibroblast
Format: toxicity, cell-based
Procedure, shortened: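 Live cells were stained at seeding with Hoechst33342, BioTracker Green Microtubule Cytoskeleton Dye, MitoTracker Red and Annexin V Alexa Fluor 680. Following compound addition, they were imaged on a CQ1 microscope at 37°C and 5% CO2 and gated by CellPathfinder machine learning into Hoechst high-intensity objects or normal cells, with normal cells split into healthy, pyknosed or fragmented nuclei and pyknosed cells into mitotic or apoptotic. Tubulin, mitochondrial-mass and membrane-permeability phenotypes are per cents of healthy-nucleus cells.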

[1] = 12 h, 1 µM, compound concentration 1 uM, replicate 1
[2] = 12 h, 1 µM, compound concentration 1 uM, replicate 2
[3] = 12 h, 10 µM, compound concentration 10 uM, replicate 1
[4] = 12 h, 10 µM, compound concentration 10 uM, replicate 2
[5] = 24 h, 1 µM, compound concentration 1 uM, replicate 1
[6] = 24 h, 1 µM, compound concentration 1 uM, replicate 2
[7] = 24 h, 10 µM, compound concentration 10 uM, replicate 1
[8] = 24 h, 10 µM, compound concentration 10 uM, replicate 2
[9] = 48 h, 1 µM, compound concentration 1 uM, replicate 1
[10] = 48 h, 1 µM, compound concentration 1 uM, replicate 2
[11] = 48 h, 10 µM, compound concentration 10 uM, replicate 1
[12] = 48 h, 10 µM, compound concentration 10 uM, replicate 2

CN1CCN(c2nc3cc(C(F)(F)F)ccc3n3cccc23)CC1.O=C(O)/C=C\C(=O)O.O=C(O)/C=C\C(=O)O
Population Apoptotic (%) [1]: 50%
Population Fragmented Nuclei (%) [1]: 18%
Population Healthy Nuclei (%) [1]: 71%
Population Hoechst High Intensity Objects (%) [1]: 0%
Population Membrane Permeable-Phenotype (%) [1]: 0%
Population Mitochondria Different-Phenotype (%) [1]: 5%
Population Mitotic Cells (%) [1]: 50%
Population Normal (%) [1]: 99%
Population Pyknosed Nuclei (%) [1]: 9%
Population Tubulin-Different-Phenotype (%) [1]: 27%
Total Cell Count [1]: 146
Population Apoptotic (%) [2]: 26%
Population Fragmented Nuclei (%) [2]: 24%
Population Healthy Nuclei (%) [2]: 46%
Population Hoechst High Intensity Objects (%) [2]: 6%
Population Membrane Permeable-Phenotype (%) [2]: 6%
Population Mitochondria Different-Phenotype (%) [2]: 4%
Population Mitotic Cells (%) [2]: 73%
Population Normal (%) [2]: 93%
Population Pyknosed Nuclei (%) [2]: 30%
Population Tubulin-Different-Phenotype (%) [2]: 47%
Total Cell Count [2]: 107
Population Apoptotic (%) [3]: 40%
Population Fragmented Nuclei (%) [3]: 29%
Population Healthy Nuclei (%) [3]: 59%
Population Hoechst High Intensity Objects (%) [3]: 2%
Population Membrane Permeable-Phenotype (%) [3]: 0%
Population Mitochondria Different-Phenotype (%) [3]: 25%
Population Mitotic Cells (%) [3]: 59%
Population Normal (%) [3]: 97%
Population Pyknosed Nuclei (%) [3]: 10%
Population Tubulin-Different-Phenotype (%) [3]: 69%
Total Cell Count [3]: 207
Population Apoptotic (%) [4]: 60%
Population Fragmented Nuclei (%) [4]: 35%
Population Healthy Nuclei (%) [4]: 41%
Population Hoechst High Intensity Objects (%) [4]: 4%
Population Membrane Permeable-Phenotype (%) [4]: 4%
Population Mitochondria Different-Phenotype (%) [4]: 38%
Population Mitotic Cells (%) [4]: 40%
Population Normal (%) [4]: 95%
Population Pyknosed Nuclei (%) [4]: 22%
Population Tubulin-Different-Phenotype (%) [4]: 85%
Total Cell Count [4]: 117
Population Apoptotic (%) [5]: 66%
Population Fragmented Nuclei (%) [5]: 16%
Population Healthy Nuclei (%) [5]: 72%
Population Hoechst High Intensity Objects (%) [5]: 1%
Population Membrane Permeable-Phenotype (%) [5]: 0%
Population Mitochondria Different-Phenotype (%) [5]: 2%
Population Mitotic Cells (%) [5]: 33%
Population Normal (%) [5]: 98%
Population Pyknosed Nuclei (%) [5]: 10%
Population Tubulin-Different-Phenotype (%) [5]: 23%
Total Cell Count [5]: 142
Population Apoptotic (%) [6]: 40%
Population Fragmented Nuclei (%) [6]: 35%
Population Healthy Nuclei (%) [6]: 42%
Population Hoechst High Intensity Objects (%) [6]: 6%
Population Membrane Permeable-Phenotype (%) [6]: 7%
Population Mitochondria Different-Phenotype (%) [6]: 7%
Population Mitotic Cells (%) [6]: 59%
Population Normal (%) [6]: 93%
Population Pyknosed Nuclei (%) [6]: 22%
Population Tubulin-Different-Phenotype (%) [6]: 43%
Total Cell Count [6]: 104
Population Apoptotic (%) [7]: 77%
Population Fragmented Nuclei (%) [7]: 24%
Population Healthy Nuclei (%) [7]: 64%
Population Hoechst High Intensity Objects (%) [7]: 6%
Population Membrane Permeable-Phenotype (%) [7]: 0%
Population Mitochondria Different-Phenotype (%) [7]: 32%
Population Mitotic Cells (%) [7]: 22%
Population Normal (%) [7]: 93%
Population Pyknosed Nuclei (%) [7]: 10%
Population Tubulin-Different-Phenotype (%) [7]: 75%
Total Cell Count [7]: 214
Population Apoptotic (%) [8]: 63%
Population Fragmented Nuclei (%) [8]: 37%
Population Healthy Nuclei (%) [8]: 43%
Population Hoechst High Intensity Objects (%) [8]: 1%
Population Membrane Permeable-Phenotype (%) [8]: 6%
Population Mitotic Cells (%) [8]: 36%
Population Normal (%) [8]: 98%
Population Pyknosed Nuclei (%) [8]: 19%
Population Tubulin-Different-Phenotype (%) [8]: 86%
Total Cell Count [8]: 117
Population Apoptotic (%) [9]: 44%
Population Fragmented Nuclei (%) [9]: 25%
Population Healthy Nuclei (%) [9]: 63%
Population Hoechst High Intensity Objects (%) [9]: 2%
Population Membrane Permeable-Phenotype (%) [9]: 1%
Population Mitochondria Different-Phenotype (%) [9]: 2%
Population Mitotic Cells (%) [9]: 55%
Population Normal (%) [9]: 97%
Population Pyknosed Nuclei (%) [9]: 11%
Population Tubulin-Different-Phenotype (%) [9]: 22%
Total Cell Count [9]: 162
Population Apoptotic (%) [10]: 42%
Population Fragmented Nuclei (%) [10]: 37%
Population Healthy Nuclei (%) [10]: 40%
Population Hoechst High Intensity Objects (%) [10]: 3%
Population Membrane Permeable-Phenotype (%) [10]: 0%
Population Mitotic Cells (%) [10]: 57%
Population Normal (%) [10]: 96%
Population Pyknosed Nuclei (%) [10]: 21%
Population Tubulin-Different-Phenotype (%) [10]: 57%
Total Cell Count [10]: 102
Population Apoptotic (%) [11]: 77%
Population Fragmented Nuclei (%) [11]: 22%
Population Healthy Nuclei (%) [11]: 68%
Population Hoechst High Intensity Objects (%) [11]: 7%
Population Membrane Permeable-Phenotype (%) [11]: 0%
Population Mitochondria Different-Phenotype (%) [11]: 28%
Population Mitotic Cells (%) [11]: 22%
Population Normal (%) [11]: 92%
Population Pyknosed Nuclei (%) [11]: 9%
Population Tubulin-Different-Phenotype (%) [11]: 77%
Total Cell Count [11]: 211
Population Apoptotic (%) [12]: 63%
Population Fragmented Nuclei (%) [12]: 33%
Population Healthy Nuclei (%) [12]: 57%
Population Hoechst High Intensity Objects (%) [12]: 5%
Population Membrane Permeable-Phenotype (%) [12]: 1%
Population Mitochondria Different-Phenotype (%) [12]: 23%
Population Mitotic Cells (%) [12]: 36%
Population Normal (%) [12]: 94%
Population Tubulin-Different-Phenotype (%) [12]: 85%
Total Cell Count [12]: 118
